Measurements as given in PMC4814305 (The Biochemical journal, 2016).
Where “and” joins values, the source holds several entries; their conditions need not be identical. Equal entries are not always repeated. Entries after “also recorded” stand apart in the source; their conditions may differ.

Legend:
[1] = tested on: DB-1 human melanoma cells; experiment: L-lactate output and intracellular [L-lactate] of DB-1 melanoma cells; format: cell-based; conditions: DB-1 cells, 1 h, vs DMSO
[2] = target: T1, MCT2 (Rattus norvegicus, UniProt Q63344); experiment: [U-14C] L-lactate uptake by Xenopus laevis oocytes expressing MCT2; format: cell-based; conditions: cooperative inhibition fit
T1 sequence (Q63344 1-489): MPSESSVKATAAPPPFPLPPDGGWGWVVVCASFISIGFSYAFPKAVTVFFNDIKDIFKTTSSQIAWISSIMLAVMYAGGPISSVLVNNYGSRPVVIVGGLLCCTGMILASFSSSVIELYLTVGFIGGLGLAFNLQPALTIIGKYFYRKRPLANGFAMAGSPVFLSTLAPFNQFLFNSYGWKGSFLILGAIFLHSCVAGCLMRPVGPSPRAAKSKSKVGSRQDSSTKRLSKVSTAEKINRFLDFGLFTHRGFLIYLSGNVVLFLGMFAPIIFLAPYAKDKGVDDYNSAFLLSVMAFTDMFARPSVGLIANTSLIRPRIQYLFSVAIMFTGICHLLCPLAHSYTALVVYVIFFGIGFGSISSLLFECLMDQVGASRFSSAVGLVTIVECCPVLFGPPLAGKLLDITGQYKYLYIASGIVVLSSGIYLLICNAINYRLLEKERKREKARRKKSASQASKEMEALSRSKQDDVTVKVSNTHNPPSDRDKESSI
T1 sequence (O88775 34-328 partner): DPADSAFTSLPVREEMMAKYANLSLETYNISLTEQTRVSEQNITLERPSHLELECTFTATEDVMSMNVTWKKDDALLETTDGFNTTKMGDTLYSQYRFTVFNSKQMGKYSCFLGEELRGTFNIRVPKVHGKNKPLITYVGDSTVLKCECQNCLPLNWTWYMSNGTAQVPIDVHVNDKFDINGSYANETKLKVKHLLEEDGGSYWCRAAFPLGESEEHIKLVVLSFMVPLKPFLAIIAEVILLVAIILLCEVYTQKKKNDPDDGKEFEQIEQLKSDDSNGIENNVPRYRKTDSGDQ

[3] = tested on: DB-1 xenografts; conditions: 100 mg/kg i.p., cited from earlier work
[4] = tested on: uncoupled pyruvate oxidation by isolated rat heart mitochondria; experiment: Uncoupled pyruvate oxidation by rat heart mitochondria; format: biochemical
[5] = target: T2, mitochondrial pyruvate carrier (MPC) (Rattus norvegicus, UniProt P38718+P63031); experiment: [1-14C] pyruvate uptake into isolated rat liver mitochondria; format: biochemical
T2 sequence (P63031 1-109): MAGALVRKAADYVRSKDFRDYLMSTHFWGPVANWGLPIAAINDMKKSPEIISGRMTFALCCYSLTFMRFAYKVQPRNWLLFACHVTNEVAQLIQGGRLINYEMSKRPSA
T2 sequence (P38718 1-127): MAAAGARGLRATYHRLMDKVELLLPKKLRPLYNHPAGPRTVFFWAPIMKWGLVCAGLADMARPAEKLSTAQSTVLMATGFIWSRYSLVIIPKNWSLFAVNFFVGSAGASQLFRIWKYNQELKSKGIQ
Procedure, shortened: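 Liver mitochondria from male Wistar rats (~275 g) were isolated by homogenisation, differential and Percoll centrifugation, then held 2 min on ice at 6 mg protein/mL with test compound. Uptake ran in pH 6.8 KCl/MOPS/EGTA buffer with 1 μM rotenone, 60 μM [1-14C]pyruvate and 3H2O at 9°C, stopped at 45 s by rapid sedimentation. Four replicates per concentration, 3 preparations; Ki fitted from % of control, mean ± S.E.M.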

[6] = target: T3, MCT4 (Homo sapiens, UniProt O15427); experiment: [U-14C] L-lactate uptake by Xenopus laevis oocytes expressing MCT4; format: cell-based; conditions: cooperative inhibition fit
T3 sequence (O15427 1-465): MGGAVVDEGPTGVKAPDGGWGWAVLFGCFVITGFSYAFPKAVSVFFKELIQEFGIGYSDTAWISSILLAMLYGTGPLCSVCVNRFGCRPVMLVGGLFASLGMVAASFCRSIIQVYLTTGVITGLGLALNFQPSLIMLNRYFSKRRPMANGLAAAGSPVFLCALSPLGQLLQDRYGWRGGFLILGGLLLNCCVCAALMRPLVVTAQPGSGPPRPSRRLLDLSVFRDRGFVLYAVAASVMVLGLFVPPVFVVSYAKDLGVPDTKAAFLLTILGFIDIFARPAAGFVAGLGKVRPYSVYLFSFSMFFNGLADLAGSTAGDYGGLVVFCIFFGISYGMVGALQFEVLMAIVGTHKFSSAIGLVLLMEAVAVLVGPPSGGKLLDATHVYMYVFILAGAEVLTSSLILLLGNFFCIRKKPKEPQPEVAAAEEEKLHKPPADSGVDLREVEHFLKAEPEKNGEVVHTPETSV

[7] = target: T4, MCT1 (Rattus norvegicus, UniProt P53987); experiment: [U-14C] L-lactate uptake by Xenopus laevis oocytes expressing MCT1; format: cell-based; conditions: cooperative inhibition fit
T4 sequence (P53987 1-494): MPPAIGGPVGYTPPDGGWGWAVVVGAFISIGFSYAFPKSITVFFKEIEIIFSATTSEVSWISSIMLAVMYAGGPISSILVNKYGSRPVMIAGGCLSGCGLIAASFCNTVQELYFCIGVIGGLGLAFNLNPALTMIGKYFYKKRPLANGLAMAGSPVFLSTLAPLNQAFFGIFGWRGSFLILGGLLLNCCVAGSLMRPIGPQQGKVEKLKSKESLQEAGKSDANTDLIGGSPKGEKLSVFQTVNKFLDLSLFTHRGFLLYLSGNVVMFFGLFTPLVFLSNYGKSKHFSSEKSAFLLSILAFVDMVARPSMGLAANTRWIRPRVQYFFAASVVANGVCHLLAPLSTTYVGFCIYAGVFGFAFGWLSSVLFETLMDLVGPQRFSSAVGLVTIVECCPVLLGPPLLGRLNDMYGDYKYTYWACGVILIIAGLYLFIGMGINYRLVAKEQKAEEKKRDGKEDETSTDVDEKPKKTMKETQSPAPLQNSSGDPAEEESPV

Question: For `O=C(O)c1nn(Cc2ccc(Cl)cc2Cl)c2ccccc12` [LND, Lonidamine], which “increase of intracellular [L-lactate]” value ([1]; 40 μM LND) is on record?
Answer: two-fold

Question: And the L-lactate output ([1]; 40 μM and 150 μM LND)?
Answer: decrease in L-lactate output

Question: And the L-lactate output ([1]; 150 μM LND)?
Answer: decreased L-lactate output; also recorded: L-lactate output decreased

Question: And the “increase of intracellular [L-lactate]” value ([1]; 150 μM LND)?
Answer: > five-fold; also recorded: eight-fold

Question: What about the L-lactate output ([1]; 1–10 μM LND) of the same compound?
Answer: increased L-lactate output

Question: What about the “intracellular [L-lactate]” value ([1]; 1–10 μM LND) of the same compound?
Answer: without a detectable increase

Question: And the “Hill coefficient of inhibition of MCT2” value [2]?
Answer: 1.86 ± 0.34

Question: And the “tumour pHi after LND treatment” value ([3]; DB-1 xenografts in mice, within about 40 min, from 6.9 ± 0.1)?
Answer: 6.3 ± 0.1

Question: And the “decrease in the tumour NTP/Pi ratio” value ([3]; DB-1 xenografts in mice, within about 3 hr)?
Answer: 66.8 ± 5.7%

Question: And the “decrease in extracellular pH of the tumour” value ([3]; DB-1 xenografts in mice)?
Answer: ~ 0.2 pH units

Question: And the “rise in tumour [L-lactate]” value ([3]; DB-1 xenografts in mice)?
Answer: three-fold

Question: And the “change in pHi of liver” value ([3]; mice, 20 min post-injection)?
Answer: only a slight transient change

Question: And the “change in NTP/Pi of the liver” value ([3]; mice, 40 min post-injection)?
Answer: only a transient small decrease

Question: And the “change in NTP/Pi ratio of muscle and brain” value ([3]; mice)?
Answer: no change

Question: What about the “change in pHi of normal muscle or brain” value ([3]; mice) of the same compound?
Answer: No significant change

Question: And the “effect on uncoupled pyruvate oxidation” value ([4]; 30°C, 2 μM LND)?
Answer: without effect

Question: And the “inhibition of uncoupled pyruvate oxidation” value ([4]; 30°C, 3 μM LND)?
Answer: ~ 15%

Question: What about the “inhibition of uncoupled pyruvate oxidation” value ([4]; 30°C, 10 μM LND) of the same compound?
Answer: ~70%

Question: And the IC50 ([4]; read-out: IC50 for inhibition of uncoupled pyruvate oxidation, 30°C, pyruvate + malate, FCCP)?
Answer: ~7 µM and ~7.5 µM

Question: And the Ki [5]?
Answer: 2.5 µM

Question: What about the “Hill coefficient of inhibition of MCT4” value [6] of the same compound?
Answer: 1.65–1.85 and 1.84 ± 0.19

Question: What about the “Hill coefficient of inhibition of MCT1” value [7] of the same compound?
Answer: 1.65–1.85 and 1.65 ± 0.23

Question: With `N#CC(=Cc1ccc(O)cc1)C(=O)O` [CHC, α-cyano-4-hydroxycinnamate] as the compound, how does the “inhibition of mitochondrial pyruvate carrier (pyruvate uptake)” value ([5]; rat liver mitochondria, 10 μM inhibitor) read?
Answer: > 90%
